In publication PMC10622895 (Proceedings of the National Academy of Sciences of the …, 2023):

Legend:
[1] = ref [1]; cited from earlier work
[2] = system: BCM3107 TNBC PDX; experiment: Patient-derived xenograft in NSG mice; type: in vivo, mouse; conditions: 5D4 40 mg/kg i.p. twice weekly; talazoparib 0.5 mg/kg daily × 5 per week
[3] = system: BCM2665 PDX; experiment: IHC of cleaved PARP1 in PDX tumors; type: in vivo, mouse
Outline: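 Tumors were taken the day after the last dose for cleaved PARP1 IHC. Percent positive cells was scored on twelve 10× images from three xenografts per group.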

[4] = system: mouse intestinal epithelium; experiment: IHC of cleaved PARP1 and Ki67 in mouse intestine; type: in vivo; conditions: mice of the BCM2665 experiment
Outline: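 NSG mice carried BCM2665 breast cancer PDX. Mice were euthanized the day after the last dose. Intestine was IHC-stained for cleaved PARP1 (10× objective), with percent positive cells determined by image analysis. Ki67 IHC was done on intestinal epithelium (20× objective).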

[5] = system: AML12 mouse hepatocytes

O=C(O)CN(CC(=O)O)Cc1cc2c(cc1O)Oc1cc(O)c(CN(CC(=O)O)CC(=O)O)cc1C21OC(=O)c2ccccc21 [calcein]
membrane permeability [1]: lacks membrane permeability

Cn1ncnc1[C@H]1c2n[nH]c(=O)c3cc(F)cc(c23)N[C@@H]1c1ccc(F)cc1 [talazoparib]
tumor response, single agent [2]: resistant
apoptosis in PDX (PARP-1 cleavage, IHC) [3]: only had mild proapoptotic effect
apoptosis and Ki67 staining in mouse intestinal epithelium [4]: neither induced apoptosis nor affected Ki67 staining

CNCc1ccc(-c2[nH]c3cc(F)cc4c3c2CCNC4=O)cc1 [rucaparib]
viability of nontransformed hepatocytes [5]: did not elicit any effect
